Shown are actives, neighbours in structure and some others; about 5.5% of the full set was active somewhere.
Cl transport mod – KCC2 cotransporter modulators, thallium flux, primary screen, cell-based, HEK293 KCC2, FluoZin-2 fluorescence, MLSMR; KCC2 cells, thallium flux FluoZin-2 fluorescence; B-score of Tl+ flux slope (higher = more flux/activation; lower = inhibition) at 10 µM; actives 2.2% (n = 190,000);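 active means thallium flux slope and its plate-corrected score both differing from the plate sample mean at a set confidence after two filtering rounds, in either direction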;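 further: slope of fluorescence scaled to starting intensity during 10 to 20 s after thallium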
WT yeast gro inh – growth inhibition of WT strain, primary screen, mitochondrial fusion inhibitor project, WT and mutant strains, chemical genetic | mitochondrial fusion phenotypic screen | actives 2.1% (n = 190,000) | inhibition, % at 10 µM; in the data active means inhibition above about 58%; tested in S. cerevisiae
Yeast lifespan up – compounds extending yeast replicative lifespan, primary screen, S. cerevisiae, OD615 | S. cerevisiae growth with nicotinamide; deaD strain in restrictive glucose medium | inhibition of the nicotinamide effect, % at 10 µM | actives 0.68% (n = 130,000);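 active means inhibition above a set limit, placed 3 SD over the median of all compounds, cut at about 26% in these data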
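Test system – modified budding yeast, DeaD strain · Compound – single dose 10 µM compound, 0.25% DMSO · Times – culture preincubation 4 h, compound exposure 48 h, both 30 °C · Detection – optical density (absorbance) at 615 nm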
Yeast growth inh – growth inhibitors of yeast BB579 in restrictive medium, primary screen, yeast lifespan-shortening project, S. cerevisiae; OD615, 48 h; inhibition, % at 10 µM; actives 0.51% (n = 140,000); AID 804, 2007;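 active means inhibition above a set limit, 3 SD over the mean compound inhibition, cut at about 44% in these data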
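System: Saccharomyces cerevisiae DeaD strain BB579, replicative lifespan model yeast. Buffer or medium: restrictive glucose-based CSMM-D medium. Doses: one dose, 10 µM compound with 0.25% DMSO. Timing: 4 h preincubation and 48 h exposure at 30 °C. Detection: turbidity as optical density at 615 nm. Benchmarks: amphotericin B 10 µg/mL, positive.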
RAM inhibit – inhibitors of the yeast RAM network, primary screen, dse1pr::URA3 reporter, 5-FOA selection | S. cerevisiae dse1pr::URA3 reporter, 5-FOA growth OD615, 2 d; analog-sensitive cbk1-as2 kinase mutant strain | inhibition, % at 50 µM | actives 1.8% (n = 190,000);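 active means inhibition above a set limit, 3 SD over mean compound inhibition, cut at about 8.4% in these data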;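 further: inhibition rescues growth on 5-FOA so higher OD means more RAM inhibition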
Each line names hits and unclear results; the compound was inactive in the other large screens.

CCn1c(=O)c(C(=O)NCc2cccnc2)c(O)c2ccccc21	none
Cc1ccc(Cl)cc1NC(=S)N1CCC(c2ccccc2)C1 (configuration not stated)	WT yeast gro inh 59 (no result: Yeast lifespan up, Yeast growth inh)
COc1ccccc1NC(=O)Cc1csc(NC(=O)c2ccccc2)n1	RAM inhibit 9.2 (no result: Yeast lifespan up, Yeast growth inh)
CN(C1=C(N2CCOCC2)C(=O)c2ccccc2C1=O)c1ccccc1	none
Cc1cc(C)n(CC(O)Cn2c3ccc(Cl)cc3c3cc(Cl)ccc32)c(=O)n1 (configuration not stated)	WT yeast gro inh 97
CC1CCc2sc(C(=O)N/N=C/c3ccc([N+](=O)[O-])cc3)cc2C1 (configuration not stated)	none
Cc1cccc(NC(=S)NC(=O)c2cccs2)n1	Cl transport mod 18
O=C(OCc1nc2ccccc2s1)C1CCN(S(=O)(=O)c2cccs2)CC1	RAM inhibit 9.9 (no result: Cl transport mod)
CN1CCN(C(=S)c2cn(Cc3ccccc3F)c3ccccc23)CC1	none (no result: Yeast lifespan up, Yeast growth inh)
CCCCCn1cnc2c(sc3nc4c(cc32)CSC(C)(C)C4)c1=O	none
COC(=O)C1Cc2ccccc2CN1C(=O)CCl (configuration not stated)	none (no result: Yeast lifespan up, Yeast growth inh)
COc1ccccc1NC(=S)N1CCN(c2nc(-c3ccccc3)cs2)CC1	none (no result: Yeast lifespan up, Yeast growth inh)
CCCCCC1CCC(C(=O)O)CC1 (configuration not stated)	Yeast growth inh 52 (no result: Cl transport mod)
O=C(O)C1c2ccccc2C(=O)N(Cc2ccc(F)cc2)C1c1ccncc1 (configuration not stated)	none (no result: WT yeast gro inh, Yeast lifespan up, Yeast growth inh, RAM inhibit)
CC(C)(C)n1nnnc1C(c1ccc(C(F)(F)F)cc1)N(Cc1ccccc1)Cc1ccco1 (configuration not stated)	RAM inhibit 11
O=C(CN1CCCCC1)NCCNc1ccc(C(F)(F)F)cc1[N+](=O)[O-]	none
CCOCCCNC(=O)c1cc(Sc2ccc(C)cc2)nc2ccccc12	RAM inhibit 11
CCCn1c(=O)c(C(=O)NCc2ccncc2)c(O)c2ccccc21	Yeast lifespan up 27.9
CC(C)(C)c1ccc(OC(=O)c2ccc3nsnc3c2)cc1	WT yeast gro inh 73 (no result: Cl transport mod)
CC1CCC2(CC1)NC(=S)N(c1ccccc1)N2 (configuration not stated)	Yeast growth inh 69
FC(F)(F)c1cccc(N2CCN(CC3CC=CCC3)CC2)c1 (configuration not stated)	none
Cc1cccc(NC(=S)N(C)Cc2cn(C)c3ccccc23)c1	WT yeast gro inh 72.0
CC(=O)c1c(C)[nH]c(C(=O)CN2C(=O)NC(C)(c3ccc(C)cc3)C2=O)c1C (configuration not stated)	none (no result: Yeast lifespan up, Yeast growth inh)
CC(OC(=O)CCCN1C(=O)c2ccccc2C1=O)C(=O)Nc1ncc(Cl)cc1Cl (configuration not stated)	Yeast lifespan up 30
Cc1c([N+](=O)[O-])c(C/C=N/O)nn1C	none (no result: WT yeast gro inh, Yeast lifespan up, Yeast growth inh, RAM inhibit)
O=c1c2ccccc2c(-c2ccc(O)cc2)nn1-c1cccc(C(F)(F)F)c1	WT yeast gro inh 83
Cc1nc(-c2ccccc2)sc1-c1nc(-c2ccncc2)ncc1S(=O)(=O)c1ccccc1	WT yeast gro inh 78 (no result: Cl transport mod)
O=C(NNc1ccc([N+](=O)[O-])cc1)c1ccccc1Cl	none (no result: Cl transport mod, Yeast lifespan up, Yeast growth inh)
CC1Cc2ccccc2N1C(=O)CN1C(=O)COc2ccccc21 (configuration not stated)	none
Cc1sc2nc(CN(Cc3cccs3)C(=O)NC3CCCCC3)[nH]c(=O)c2c1C	WT yeast gro inh 66
CCN(CCNC(=O)C1CCN(Cc2nc(-c3ccc(Cl)cc3)oc2C)CC1)c1ccccc1	none
O=C(Nc1nnc(-c2cccs2)o1)c1cccc(F)c1	Cl transport mod 26 (no result: Yeast lifespan up, Yeast growth inh, RAM inhibit)
COc1ccc(NS(=O)(=O)c2ccc(C)c(NC(=O)c3ccc(C)c(S(=O)(=O)N4CCOCC4)c3)c2)cc1	none
COC(=O)CSc1ncnc2scc(-c3ccccc3)c12	none (no result: WT yeast gro inh, Yeast lifespan up, Yeast growth inh, RAM inhibit)
O=c1c2ccccc2[nH]c(=S)n1-c1cccc(S(=O)(=O)N2CCCC2)c1	none
CCOc1ccc(NC(=O)c2ccccc2NS(=O)(=O)c2ccc(F)cc2)c([N+](=O)[O-])c1	RAM inhibit 10
CN(C)CCCN(C(=O)CCOc1ccccc1)c1nc2c(F)cccc2s1	none (no result: Yeast lifespan up, Yeast growth inh)
CCOc1ccc(Cc2c(Cl)nc(SC)nc2OC)cc1	RAM inhibit 9.4
Cc1ccc(NC(=O)C23CCC(C)(C(=O)[C@H]2Br)C3(C)C)cc1 (some centres not stated)	none (no result: WT yeast gro inh, Yeast lifespan up, Yeast growth inh, RAM inhibit)
CCOc1ccc(-c2[nH]ncc2Oc2cccc(OC)c2)c(O)c1	Yeast growth inh 86 (no result: Cl transport mod)
Cc1sc2nc(C3CC3)nc(SCC(=O)N3CC(=O)Nc4ccccc43)c2c1C	Cl transport mod 12
Cc1ccc(C)c(N2CCN(C(=O)C3CCN(c4nc(C)cc(C)n4)CC3)CC2)c1	WT yeast gro inh 66.5
COc1cc2cc(C(=O)N3CCN(Cc4ccc5c(c4)OCO5)CC3)c(=O)oc2cc1OC	none (no result: WT yeast gro inh, Yeast lifespan up, Yeast growth inh, RAM inhibit)
CC(C)(C)n1nnnc1C(c1ccc(Cl)cc1)N(Cc1cccnc1)Cc1ccco1 (configuration not stated)	WT yeast gro inh 68 (no result: Yeast lifespan up)
O=C(CSc1ncnc2c1oc1ccccc12)OCc1ccccc1	RAM inhibit 8.8
O=c1[nH]cnc2scc(-c3ccc(-c4ccccc4)cc3)c12	none (no result: Cl transport mod)
N#CC(c1ccccc1F)(c1ncc(C(F)(F)F)cc1Cl)N1CCOCC1 (configuration not stated)	none (no result: Cl transport mod)
Cc1cc(OCc2nc3ccccc3s2)ccc1N	none (no result: WT yeast gro inh, Yeast lifespan up, Yeast growth inh, RAM inhibit)
Cc1nn(Cc2ccccc2)c(C)c1C(=O)OCC(=O)c1cc(C)n(C2CC2)c1C	RAM inhibit 9.1
CCN1C(=O)[C@@H]2[C@H](C1=O)[C@@H]1C[C@H]3C(=O)N(CC)C(=O)[C@H]3[C@@H]3C1=C(C(=O)N1C(=O)OC(=NCC4CC4)[C@]31C)[C@@H]2C	none (no result: WT yeast gro inh, Yeast lifespan up, Yeast growth inh, RAM inhibit)
CCOC(=O)N1CCN(S(=O)(=O)c2ccc(C)cc2)C1c1ccc(OC)cc1 (configuration not stated)	WT yeast gro inh 85
O=C(O)C(Cc1ccccc1)N1C(=O)/C(=C/c2ccccc2)SC1=S (configuration not stated)	Yeast lifespan up 33.2
Cc1ccc(-c2csc(NC(=S)NC(=O)c3cccs3)n2)cc1	none
CC1Nc2nc(NC(=O)C(C)(C)C)[nH]c(=O)c2N(C)C1C (configuration not stated)	none
O=C(NCc1cccnc1)c1csc2c1CCCC2	none
O=[N+]([O-])c1cc(-n2cnnn2)ccc1N1CCC(Cc2ccccc2)CC1	RAM inhibit 8.9
O=C(CSc1nnc(CCc2ccccc2)n1-c1ccc(Cl)cc1)c1ccccc1	WT yeast gro inh 67
CCOc1ccc(C(=O)N/N=C(\c2ccccc2)c2ccccn2)cc1	WT yeast gro inh 69
CCN(CC)S(=O)(=O)c1cccc(C(=O)N[C@H](C(=O)NCc2ccc(Cl)cc2)C(C)C)c1	none
CCCCc1ccc(NC(=O)COc2ccc(C(=O)Nc3ccccc3OCC)cc2)cc1	RAM inhibit 8.7
COc1cc(C(C#N)N2CCC(c3ccccc3)=N2)ccc1O (configuration not stated)	none (no result: WT yeast gro inh, Yeast lifespan up, Yeast growth inh, RAM inhibit)

Assay outcomes from PubChem.
